The structures appear in SMILES notation. Converted amounts (≈) assume the structure as drawn.

Assay [1] has as its system Staphylococcus aureus. Kind of assay: Minimum inhibitory concentration against methicillin-resistant Staphylococcus aureus (MRSA) A27223. The assay is classed as functional. Summed up:
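Broth microdilution per NCCLS in Mueller-Hinton broth with 2% NaCl. Inoculum about 5×10⁵ CFU/mL, incubated at 35 °C for 24 h. MIC is the lowest drug concentration that inhibits all visible growth.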

In assay [2] the test system is Staphylococcus aureus. Kind of assay: Minimum inhibitory concentration against methicillin-resistant Staphylococcus aureus (MRSA) A27223 in the presence of 50% calf serum. Format: functional. Summed up:
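NCCLS broth MIC in Mueller-Hinton broth with 2% NaCl plus 50% calf serum. Inoculum about 5×10⁵ CFU/mL, incubated at 35 °C for 24 h. Read as the lowest concentration with no visible growth.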

Assay [3] relates to Staphylococcus aureus. The experiment in a line: Dose required for protective activity against methicillin-resistant Staphylococcus aureus (MRSA) A27223 in mouse following i.m. administration. The settings on record: im, read-out: PD50.
Assay [4] has as its system Staphylococcus aureus. The experiment in a line: Minimum inhibitory concentration against Staphylococcus aureus / + 50% calf serum A27223. Format: functional. Summed up:
(§1)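 Broth MIC under NCCLS standard conditions in Mueller-Hinton broth plus 2% NaCl. Inoculum was about 5×10⁵ CFU/mL, incubated at 35 °C for 24 h. The endpoint was the lowest drug concentration inhibiting all visible growth. Where the line states it, 50% calf serum was added.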

In assay [5] the test system is Staphylococcus aureus. The experiment in a line: Minimum inhibitory concentration against Staphylococcus aureus A9606 with 50% calf serum. The assay is classed as functional. In a few lines: (§2)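 Broth dilution MIC under standard NCCLS-recommended conditions. The MIC was read as the lowest drug concentration giving no visible growth. Where the line states it, 50% calf serum was added.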

Assay [6] concerns Streptococcus pyogenes. The experiment in a line: Minimum inhibitory concentration against Streptococcus pyogenes Todd Hewitt A9604. Format: functional. Summed up: as §2
Assay [7] has as its system Staphylococcus aureus. Kind of assay: Minimum inhibitory concentration against Staphylococcus aureus / Pen.- A9497. Format: functional. In a few lines: as §2
Assay [8] concerns Enterococcus faecium. Kind of assay: Minimum inhibitory concentration against Enterococcus faecium A24885. Format: functional. Summed up:
as §2

In assay [9] the test system is Staphylococcus aureus. The experiment in a line: Minimum inhibitory concentration against Staphylococcus aureus A27218 with 50% calf serum. Format: functional. In a few lines:
as §1

The test system of assay [10] is Staphylococcus epidermidis. Kind of assay: Minimum inhibitory concentration against Staphylococcus epidermidis / MR A25783. Format: functional. Summed up: as §2
Assay [11] has as its system Staphylococcus aureus. The experiment in a line: Minimum inhibitory concentration against Staphylococcus aureus / Hetero MR A27218. Format: functional. In a few lines: as §1
The subject of assay [12] is Streptococcus pneumoniae. The experiment in a line: Minimum inhibitory concentration against Streptococcus pneumoniae / Pen.I A27881. Format: functional. In a few lines:
as §2

Assay [13] relates to Staphylococcus aureus. Kind of assay: Concentration required for 90% inhibitory activity against methicillin-resistant Staphylococcus aureus. The assay is classed as functional. Summed up:
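Panel of 58 MRSA strains tested by NCCLS broth method in Mueller-Hinton broth with 2% NaCl. Inoculum about 5×10⁵ CFU/mL, 35 °C for 24 h. MICs read as no visible growth, and MIC90 derived across the panel.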

Assay [14] deals with Enterococcus faecalis. Kind of assay: Minimum inhibitory concentration against Enterococcus faecalis A20688. The assay is classed as functional. Summed up:
as §2

Assay [15] deals with Staphylococcus epidermidis. Kind of assay: Minimum inhibitory concentration against Staphylococcus epidermidis / Imipenem A27368. The assay is classed as functional. Summed up:
as §2

Assay [16] concerns Enterococcus faecium. Kind of assay: Minimum inhibitory concentration against Enterococcus faecium Amp. R. Vanco. S A28156. Format: functional. Summed up: as §2
In assay [17] the test system is Staphylococcus aureus. Kind of assay: Minimum inhibitory concentration against Staphylococcus aureus / Homo MR A27621. The assay is classed as functional. Summed up: as §1
The subject of assay [18] is Staphylococcus aureus. The experiment in a line: Minimum inhibitory concentration against Staphylococcus aureus A20241 /MS/Pen. The assay is classed as functional. Summed up: as §2
In assay [19] the test system is Staphylococcus aureus. Kind of assay: Minimum inhibitory concentration against Staphylococcus aureus / Hetero MR A27217. The assay is classed as functional. In a few lines: as §1
Assay [20] relates to Enterococcus faecalis. The experiment in a line: Minimum inhibitory concentration against Enterococcus faecalis A20688 with 50% calf serum. Format: functional. In a few lines: as §2
For assay [21], the system named is Staphylococcus epidermidis. The experiment in a line: Minimum inhibitory concentration against Staphylococcus epidermidis A24548. Format: functional. Summed up: as §2
Assay [22] has as its system Staphylococcus aureus. Kind of assay: Minimum inhibitory concentration against Staphylococcus aureus / Homo MR A27223. The assay is classed as functional. Summed up:
as §1

The test system of assay [23] is Staphylococcus aureus. Kind of assay: Minimum inhibitory concentration against Staphylococcus aureus / Pen.+ A9606. The assay is classed as functional. In a few lines:
as §2

Assay [24] is described as follows: Concentration required for the inhibitory activity against PBP2a.
The test system of assay [25] is Staphylococcus aureus. Kind of assay: Minimum inhibitory concentration against Staphylococcus aureus / Homo MR A27295. Format: functional. In a few lines:
as §1

Assay [26] concerns Staphylococcus aureus. The experiment in a line: Minimum inhibitory concentration against Staphylococcus aureus / MR. P- A27225. The assay is classed as functional. In a few lines:
as §1

For assay [27], the system named is Staphylococcus haemolyticus. Kind of assay: Minimum inhibitory concentration against Staphylococcus haemolyticus / Homo MR A27229. Format: functional. Summed up: as §2
Assay [28] concerns Staphylococcus haemolyticus. Kind of assay: Minimum inhibitory concentration against Staphylococcus haemolyticus A21638. The assay is classed as functional. In a few lines: as §2
In assay [29] the test system is Streptococcus pneumoniae. Kind of assay: Minimum inhibitory concentration against penicillin resistant Streptococcus pneumoniae A28272. The assay is classed as functional.
Assay [30] concerns Staphylococcus aureus. The experiment in a line: Minimum inhibitory concentration against Staphylococcus aureus / Homo MR A27226. The assay is classed as functional. In a few lines:
as §1

The term MIC denotes the least concentration at which growth counts as inhibited. In the case of `Cc1cc(SCC2=C(C(=O)[O-])N3C(=O)[C@@H](NC(=O)CSc4cc(Cl)ccc4Cl)[C@H]3SC2)cc(CCC(=O)O)[n+]1-c1cccc(O)c1`, the MIC in assay [1] stood at 4 µg/mL (≈ 5.55 µM); in assay [2], 8 µg/mL. Also, the ED50 in assay [3] is more than 25 mg/kg.

`CSCCC[n+]1c(C)cc(SCC2=C(C(=O)[O-])N3C(=O)[C@@H](NC(=O)CSc4cc(Cl)ccc4Cl)[C@H]3SC2)cc1CCC(=O)O`: the MIC in [1] worked out at 2 µg/mL (≈ 2.79 µM); in assay [2], 4 µg/mL. Moreover, the ED50 in [3] was more than 25 mg/kg.

The MIC90 is an inhibitory concentration at the 90% level, which refers to growth in some studies and to a panel of isolates in others. Low readings indicate greater potency, high ones weaker potency. One may read the IC50 as the concentration needed to halve the response being measured. Take `NCCC[n+]1ccc(SCC2=C(C(=O)O)N3C(=O)[C@@H](NC(=O)CSc4cc(Cl)ccc4Cl)[C@H]3SC2)cc1CCCC(=O)O.O=C(O)C(F)(F)F.O=C([O-])C(F)(F)F`: the MIC came out at 2 µg/mL in [4]; 0.25 µg/mL in assay [5]; 0.0005 µg/mL in [6]; 0.001 µg/mL in assay [7]; 1 µg/mL in assay [8]; 0.5 µg/mL in assay [9]. The MIC in assay [10] was determined as 0.03 µg/mL; in assay [11], 0.5 µg/mL; in assay [12], 0.007 µg/mL; in [14], 0.25 µg/mL; in assay [15] it was 0.125 µg/mL; in assay [16], 32 µg/mL. Further, the MIC in assay [17] worked out at 0.5 µg/mL; in assay [18], 0.06 µg/mL; in [19], 0.25 µg/mL; in assay [1], 0.5 µg/mL; in assay [20], 1 µg/mL; in [21], 0.015 µg/mL. For the same molecule, the MIC in assay [2] came to 4 µg/mL; in [22], 0.5 µg/mL; in [23] it was 0.06 µg/mL; in assay [25], 1 µg/mL; in [26], 0.5 µg/mL; in assay [27], 1 µg/mL. Also, the values for the minimum inhibitory concentration (MIC) in assay [28], in assay [29] and in assay [30] were 0.03 µg/mL, 0.06 µg/mL and 0.25 µg/mL, respectively. The molecule also had an MIC90 in [13] of 4 µg/mL. Moreover, the ED50 in assay [3] stood at 5.1 mg/kg. The molecule also came in with a concentration for half-maximal inhibition (IC50) in assay [24] of 3.4 µM.

As for `C[n+]1ccc(SCC2=C(C(=O)[O-])N3C(=O)[C@@H](NC(=O)CSc4cc(Cl)ccc4Cl)[C@H]3SC2)cc1CCCC(=O)O`, the minimal inhibitory concentration (MIC) came to 4 µg/mL (≈ 6.22 µM) in assay [1] and 8 µg/mL in assay [2]. In addition, the ED50 in assay [3] amounted to 5.2 mg/kg.

Consider `Cc1cc(SCC2=C(C(=O)O)N3C(=O)[C@@H](NC(=O)CSc4cc(Cl)ccc4Cl)[C@H]3SC2)cc(CCC(=O)O)[n+]1CCN.O=C(O)C(F)(F)F.O=C([O-])C(F)(F)F`, for which the MIC in [1] and in [2] was 2 µg/mL each time. For the same molecule, the ED50 in [3] stood at 3.9 mg/kg.

`Cc1cc(SCC2=C(C(=O)[O-])N3C(=O)[C@@H](NC(=O)CSc4cc(Cl)ccc4Cl)[C@H]3SC2)cc(CCC(=O)O)[n+]1CCO`: the MIC in assay [1] amounted to 2 µg/mL (≈ 2.97 µM); in assay [2], 4 µg/mL. Moreover, the ED50 in [3] came out at 8.4 mg/kg.

On to `Cc1cc(SCC2=C(C(=O)[O-])N3C(=O)[C@@H](NC(=O)CSc4cc(Cl)ccc4Cl)[C@H]3SC2)cc(CCC(=O)O)[n+]1CCc1cccs1`, for which the values for the MIC in assay [1] and in [2] were 4 µg/mL (≈ 5.41 µM) and 8 µg/mL, respectively. For the same molecule, the ED50 in [3] was more than 23 mg/kg.

Regarding `Cc1cc(SCC2=C(C(=O)[O-])N3C(=O)[C@@H](NC(=O)CSc4cc(Cl)ccc4Cl)[C@H]3SC2)cc(CCc2ccc(Cl)s2)[n+]1CC[C@@H](O)C(=O)O`, the MIC in assay [1] was found to be 8 µg/mL (≈ 9.96 µM); in [2], 8 µg/mL. In addition, in [3], the ED50 was more than 23 mg/kg.

With `Cc1cc(SCC2=C(C(=O)O)N3C(=O)[C@@H](NC(=O)CSc4cc(Cl)ccc4Cl)[C@H]3SC2)cc(CCC(=O)O)[n+]1CCCN.O=C(O)C(F)(F)F.O=C([O-])C(F)(F)F`, the MIC in assay [4] is 4 µg/mL; in [5], 0.25 µg/mL; in [6] it was 0.0005 µg/mL; in assay [7], 0.007 µg/mL; in [8] it was 2 µg/mL; in assay [9] it was 1 µg/mL. Besides, the MIC in [10] is 0.25 µg/mL; in assay [11], 0.5 µg/mL; in [12], 0.06 µg/mL; in assay [14] it was 0.5 µg/mL; in assay [15], 0.5 µg/mL; in [16], 64 µg/mL. The minimum inhibitory concentration (MIC) in assay [17] turned out to be 1 µg/mL; in [18], 0.25 µg/mL; in assay [19], 0.5 µg/mL; in assay [1] (Staphylococcus aureus, read-out: MIC), 1 µg/mL; in [20], 4 µg/mL; in assay [21] it was 0.03 µg/mL. Moreover, the MIC in assay [2] was 4 µg/mL; in assay [22], 1 µg/mL; in assay [23], 0.125 µg/mL; in assay [25], 2 µg/mL; in assay [26], 0.5 µg/mL; in [27], 2 µg/mL. In addition, the results for the MIC in [28], in assay [29] and in assay [30] were 0.125 µg/mL, 0.25 µg/mL and 0.5 µg/mL, respectively. The ED50 in [3] came out at 2.5 mg/kg.

The values are drawn from ChEMBL document CHEMBL1134236, “Anti-MRSA cephems. Part 1: C-3 substituted thiopyridinium derivatives” (Bioorg Med Chem Lett, 2001).
